Experimental data: paper PMC8227600 (ACS Central Science, 2021)
Structures can show the parent of a compound that is named as a salt.

What was measured:
HT22 cells [1] = test: Erastin-induced ferroptosis in HT22 cells; assay type: cell-based, mouse
Procedure, shortened: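 HT22 cells were cotreated with Erastin and test compound, and cell viability was measured. A value was reported as not determined where viability was below 50% at 1.0 μM compound with Erastin.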

ferritin = test: Ferritin protein level; assay type: cell-based, mouse; conditions: 6 h
HT-1080 cells [2] = test: Lipid ROS in HT-1080 cells after GPX4 knockdown; assay type: cell-based, human; conditions: 0.5 μM 9a, 36 h
HT22 cells [3] = test: Intracellular Fe^2+; assay type: cell-based, mouse; conditions: 6 h; for fluorescence intensity of FerroOrange (free Fe^2+): 0.5 μM 9a or 50 μM DFO
Procedure, shortened: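 Live HT22 cells were given 0.5 μM test compound or 50 μM DFO for 6 h, then imaged by confocal microscopy with the Fe2+ probe FerroOrange; nuclei were stained with Hoechst 33342. Lysosomal Fe2+ was scored as FerroOrange signal colocalised with LysoTracker Green per cell, about 100 cells per condition. Three independent experiments, mean ± SEM.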

HT-1080 cells [4] = test: Ferroptosis induced by Erastin, RSL3, ML210 or GPX4 knockdown in HT-1080 cells; assay type: cell-based, human
Procedure, shortened: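 HT-1080 cells were transfected for 12 h with scrambled siRNA (si-NC) or GPX4-targeting siRNA. Cells were then treated for 36 h with or without 0.5 μM test compound, 0.5 μM Fer-1 or 20 μM DFO. Viability was read by CCK-8. Values are mean ± SEM of three independent experiments.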

HT22 cells [5] = test: Intracellular GSH level and GPX4 expression in HT22 cells; assay type: cell-based, mouse; conditions: 12 h
HT22 cells [6] = test: LC3-II level; assay type: cell-based, mouse; conditions: 6 h, Western blotting
NCOA4^383–522 [7] = target: T1, NCOA4^383–522 (Homo sapiens, UniProt Q13772); test: Pull-down of recombinant NCOA4^383–522; assay type: binding; conditions: protein preincubated with 9a 1 h
T1 sequence (Q13772 383-522): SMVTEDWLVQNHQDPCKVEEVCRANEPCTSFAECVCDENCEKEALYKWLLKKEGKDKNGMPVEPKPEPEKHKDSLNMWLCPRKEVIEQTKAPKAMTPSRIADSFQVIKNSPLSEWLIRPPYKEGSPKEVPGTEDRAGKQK
Procedure, shortened: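 Recombinant NCOA4 383–522 or FTH1 protein was pretreated with test compound or DMSO for 1 h. It was then incubated for 1 h with increasing concentrations of a biotinylated probe precoupled to streptavidin magnetic beads. Bead-bound protein was detected by silver staining and Western blotting.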

HT22 cells [8] = test: Non-ferroptotic cell death; assay type: cell-based, mouse
NCOA4 = target: T2, NCOA4 (Homo sapiens, UniProt Q13772); test: Biotin–streptavidin pull-down from HEK-293T lysates; assay type: binding; conditions: lysate preincubated with 9a (20 μM) 6 h at 4 °C
T2 sequence (Q13772 1-614): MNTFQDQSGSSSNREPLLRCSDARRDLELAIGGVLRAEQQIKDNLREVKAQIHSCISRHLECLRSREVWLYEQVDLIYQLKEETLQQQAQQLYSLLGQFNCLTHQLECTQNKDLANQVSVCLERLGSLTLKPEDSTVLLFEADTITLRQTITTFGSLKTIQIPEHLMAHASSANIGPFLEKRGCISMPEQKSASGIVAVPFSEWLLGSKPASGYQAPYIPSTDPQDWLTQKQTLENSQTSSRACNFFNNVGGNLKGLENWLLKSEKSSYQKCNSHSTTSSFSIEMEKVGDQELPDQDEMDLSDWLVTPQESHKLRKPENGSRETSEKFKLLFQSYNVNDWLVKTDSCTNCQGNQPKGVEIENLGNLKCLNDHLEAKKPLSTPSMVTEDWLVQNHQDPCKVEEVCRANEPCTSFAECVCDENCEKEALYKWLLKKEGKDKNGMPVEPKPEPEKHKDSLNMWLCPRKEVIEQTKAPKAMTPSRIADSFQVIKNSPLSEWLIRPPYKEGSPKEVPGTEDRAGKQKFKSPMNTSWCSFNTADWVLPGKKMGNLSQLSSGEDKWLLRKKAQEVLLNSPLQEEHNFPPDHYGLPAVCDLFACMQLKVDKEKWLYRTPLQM
Procedure, shortened: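 HEK-293T lysates expressing FTH1-Myc-His and NCOA4-Flag were pretreated with test compound or DMSO for 6 h at 4 °C. They were then incubated overnight at 4 °C with increasing concentrations of a biotinylated probe precoupled to streptavidin magnetic beads. Precipitates were pulled down with the beads and immunoblotted with anti-tag antibodies. Biotin-PEG3-N3 served as the negative-control probe.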

PTGS2 mRNA = PTGS2 mRNA expression; assay type: cell-based, mouse; conditions: 12 h
HT22 cells [9] = test: Lipid ROS; assay type: cell-based, mouse; conditions: 3 h; for lipid ROS, oxidized BODIPY-C11 fluorescence intensity: 1 μM RSL3, 0.5 μM compound
Procedure, shortened: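 HT22 cells were exposed to 1 μM RSL3 with or without 0.5 μM test compound or 0.5 μM Fer-1 for 3 h. Lipid ROS was detected with BODIPY-C11 (oxidized form, green) by confocal microscopy (Hoechst 33342 nuclei) and by flow cytometry. Cytosolic ROS was measured by flow cytometry with carboxy-H2DCFDA.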

NCOA4^383–522 [10] = target: T1, NCOA4^383–522; test: Surface plasmon resonance binding to NCOA4^383–522
[11] = target: T3, NCOA4^383–522–FTH1 interaction (Homo sapiens, UniProt Q13772); test: ELISA for NCOA4^383–522–FTH1 protein-protein interaction; assay type: binding
T3 sequence (Q13772 383-522): T1 sequence (Q13772 383-522)
Procedure, shortened: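 Test compound at the indicated concentrations was preincubated with recombinant NCOA4 383–522. Binding of NCOA4 383–522 to FTH1 was then monitored by ELISA to build a dose–response curve. Values are mean ± SEM of three independent experiments.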

[12] = system: MCAO model of ischemic stroke; assay type: in vivo, rat; conditions: for infarct volume (TTC staining): rat, in vivo
NCOA4–FTH1 interaction = target: T4, NCOA4–FTH1 interaction (Homo sapiens, UniProt Q13772); test: Coimmunoprecipitation of NCOA4 and FTH1 in cells; assay type: cell-based
T4 sequence (Q13772 1-614): T2 sequence (Q13772 1-614)

HT22 cells [13] = test: Ferroptosis induced by cysteine depletion, BSO or ML210 in HT22 cells; assay type: cell-based, mouse; conditions: for cell death from cysteine depletion: cystine-free media 24 h, 0.5 μM 9a, 0.5 μM Fer-1 or 20 μM DFO
HT22 cells [14] = test: RSL3-induced ferroptosis in HT22 cells; assay type: cell-based; conditions: Mus musculus, HT-22, 24 h, read-out: EC50, inhibition of RSL3-induced death

Compound: CN1CCN(c2ccc3nc(-c4cccc(N5CCc6ccccc6C5)c4)[nH]c3c2)CC1 [4a]
- EC50 (HT22 cells [1]; Mus musculus, HT-22, 24 h): 500 nM

Compound: CC1CCN(c2ccc3nc(-c4cccc(N5CCc6ccccc6C5)c4)[nH]c3c2)CC1 [4b]
- EC50 (HT22 cells [1]; Mus musculus, HT-22, 24 h): 640 nM

Compound: c1cc(-c2nc3ccc(N4CCCCC4)cc3[nH]2)cc(N2CCc3ccccc3C2)c1 [4c]
- EC50 (HT22 cells [1]; Mus musculus, HT-22, 24 h): 1210 nM

Compound: CN1CCN(c2ccc3nc(-c4cccc(N5CCc6cc(F)ccc6C5)c4)[nH]c3c2)CC1 [9a]
- mRNA expressions of FTH1 and FTL (ferritin; 0.5 μM 9a, qPCR): did not change
- protein level of ferritin (ferritin; Western blotting): increased in a dose-dependent manner
- lipid ROS accumulation induced by knockdown of GPX4 (HT-1080 cells [2]): inhibited lipid ROS accumulation
- fluorescence intensity of FerroOrange (free Fe^2+) (HT22 cells [3]): significantly decreased
- Fe^2+ in lysosomes (FerroOrange colocalized with LysoTracker Green) (HT22 cells [3]; 0.5 μM 9a): diminished
- ferroptosis induced by Erastin, RSL3, or ML210 (HT-1080 cells [4]; inducers 1 μM, 24 h): inhibited ferroptosis
- ferroptosis induced by knockdown of GPX4 (HT-1080 cells [4]; si-GPX4 12 h, then 0.5 μM 9a 36 h): significantly suppressed ferroptosis
- intracellular GSH level (HT22 cells [5]): did not change
- GPX4 expression (HT22 cells [5]; immunoblot): did not change
- LC3-II level (HT22 cells [6]): no ability to induce an increase in the LC3-II level
- competition of Biotin-14d binding to NCOA4^383–522 (NCOA4^383–522 [7]): blocked
- EC50 (HT22 cells [1]; Mus musculus, HT-22, 24 h): 290 nM
- staurosporine (STS)-induced apoptosis (HT22 cells [8]; 0.5 μM STS, 24 h): cannot inhibit
- hydrogen peroxide (H2O2)-induced necrosis (HT22 cells [8]; 2 mM H2O2, 12 h): cannot inhibit
- TNF-α/SM-164/zVAD-fmk-induced necroptosis (HT22 cells [8]; 12 h): cannot inhibit
- competition of Biotin-14d binding to NCOA4 (NCOA4): competitively inhibited
- RSL3-induced PTGS2 mRNA expression (PTGS2 mRNA): dose-dependently inhibited the upregulation of PTGS2 expression
- lipid ROS, oxidized BODIPY-C11 fluorescence intensity (HT22 cells [9]): remarkably decreased
- RSL3-induced cytosolic ROS accumulation (HT22 cells [9]; carboxy-H2DCFDA, flow cytometry): suppressed by 9a in a dose-dependent manner
- Kd (NCOA4^383–522 [10]): 7480 nM
- IC50 [11]: 3260 nM
- 4-hydroxynonenal (4-HNE) level in the lesioned hemisphere ([12]; 10 mg/kg i.p.): reduced
- PTGS2 gene expression in the lesioned hemisphere ([12]; 10 mg/kg i.p.): significantly decreased
- malondialdehyde (MDA) level in the lesioned hemisphere ([12]; 10 mg/kg i.p.): reduced
- neurological deficits (Longa test) ([12]; 10 mg/kg i.p., 24 h after MCAO and reperfusion): improved neurological deficits
- percentage of injured neurons in the cortex (Nissl staining) ([12]; 10 mg/kg i.p., lesioned hemisphere): reduced the percentage of injured neurons in the cortex
- infarct volume (TTC staining) [12]: substantially reduced infarct volume
- NCOA4–FTH1 interaction, co-IP of FTH1-Myc-His and NCOA4-Flag (NCOA4–FTH1 interaction; HEK-293T cells, 16 h treatment): substantially impaired
- endogenous NCOA4–FTH1 interaction, co-IP (NCOA4–FTH1 interaction; HT-1080 cells, 6 h): inhibited the endogenous NCOA4 interaction with FTH1
- BSO-induced ferroptosis (HT22 cells [13]; 100 μM BSO, 12 h): dose-dependently prevented cell death
- ML210-induced ferroptosis (HT22 cells [13]; ML210 10 μM, 24 h): ferroptosis inhibitory behavior similar to those of Fer-1 and DFO
- cell death from cysteine depletion (HT22 cells [13]): significantly reduced the level of cell death

Compound: Cc1ccc2c(c1)CN(c1cccc(-c3nc4ccc(N5CCN(C)CC5)cc4[nH]3)c1)CC2 [9e]
- EC50 (HT22 cells [1]; Mus musculus, HT-22, 24 h): 770 nM

Compound: COc1cccc2c1CN(c1cccc(-c3nc4ccc(N5CCN(C)CC5)cc4[nH]3)c1)CC2 [9f]
- EC50 (HT22 cells [1]; Mus musculus, HT-22, 24 h): 330 nM

Compound: CCOc1ccc2c(c1)CCN(c1cccc(-c3nc4ccc(N5CCN(C)CC5)cc4[nH]3)c1)C2 [14a]
- EC50 (HT22 cells [1]; Mus musculus, HT-22, 24 h): 510 nM

Compound: CCCOc1ccc2c(c1)CCN(c1cccc(-c3nc4ccc(N5CCN(C)CC5)cc4[nH]3)c1)C2 [14b]
- EC50 (HT22 cells [1]; Mus musculus, HT-22, 24 h): 390 nM

Compound: CC(C)Oc1ccc2c(c1)CCN(c1cccc(-c3nc4ccc(N5CCN(C)CC5)cc4[nH]3)c1)C2 [14c]
- EC50 (HT22 cells [1]; Mus musculus, HT-22, 24 h): 530 nM

Compound: C#CCOc1ccc2c(c1)CCN(c1cccc(-c3nc4ccc(N5CCN(C)CC5)cc4[nH]3)c1)C2 [14d]
- EC50 (HT22 cells [1]; Mus musculus, HT-22, 24 h): 880 nM
- EC50 (HT22 cells [14]): 690 nM

Compound: CC(=O)N(O)CCCCCNC(=O)CCC(=O)N(O)CCCCCNC(=O)CCC(=O)N(O)CCCCCN [DFO, Deferoxamine mesylate, reference compound]
- fluorescence intensity of FerroOrange (free Fe^2+) (HT22 cells [3]): significantly decreased
- EC50 (HT22 cells [1]; Mus musculus, HT-22, 24 h): 5750 nM
- cell death from cysteine depletion (HT22 cells [13]): significantly reduced the level of cell death

Compound: CCOC(=O)c1ccc(NC2CCCCC2)c(N)c1 [Fer-1, Ferrostatin-1, reference compound]
- EC50 (HT22 cells [1]; 1 μM Erastin, 24 h, CCK-8): 82 nM
- lipid ROS, oxidized BODIPY-C11 fluorescence intensity (HT22 cells [9]): remarkably decreased
- infarct volume (TTC staining) [12]: substantially reduced infarct volume
- cell death from cysteine depletion (HT22 cells [13]): significantly reduced the level of cell death
